TNAP act hiacc = TNAP (human) activation, high acceptor. activation factor at 20 µM. P05186. purified TNAP, CDP-star luminescence, 1 M DEA, 30 min; active compounds read high; 0 = EDTA background, 1 = DMSO-only activity. AID 1136. 200,000 tested, under 10 active;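 active means activation factor at least 2 at 20 µM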
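Dosing: 20 µM single point. System: human TNAP. Amount: TNAP 1/800 final. Incubation: 30 min, room temperature. Read-out: TNAP activation factor scaled between EDTA and DMSO control wells. Signal: luminescence from CDP-star hydrolysis. Medium: 1 M DEA, pH 9.8, Mg2+, Zn2+. Control set: EDTA negative control, DMSO positive control.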
TNAP inh hi DEA = blocks human TNAP under high phosphate acceptor concentration. P05186. purified TNAP, CDP-star luminescence, 1 M DEA. inhibition, % at 20 µM. actives 0.03% (n = 200,000);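 active means over 50% inhibition of tissue-nonspecific alkaline phosphatase at 20 µM in the single-dose screen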;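 further: plate controls were DMSO wells for no effect and EDTA-quenched wells as full inhibition for full effect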
TNAP inh no acc = inhibitors of human TNAP without phosphate acceptor. P05186. inhibition, % at 20 µM. actives 0.26% (n = 200,000). purified TNAP, CDP-star luminescence, 30 min;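 active means tissue-nonspecific alkaline phosphatase inhibition above about 50% at 20 µM in the single-dose screen, limit read from the data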;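 further: 0% = DMSO negative control and 100% = EDTA positive control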
ABCB6 inh MLPCN = human ABCB6 transporter inhibition; Q9NP58; K562-ABCB6 porphyrin accumulation, flow cytometry, 1 h; active compounds read low; fluorescence ratio to DMSO, % at 10 µM; actives 0.19% (n = 360,000);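 active means fluorescence ratio to DMSO below 75%, the collection mean minus 3 SD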;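 further: signal is porphyrin accumulated inside mitochondria; 100% equals median channel fluorescence of DMSO control wells; lower ratio means ABCB6 inhibition with less porphyrin fluorescence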
CHT PAM = allosteric activators of human choline transporter CHT; B-score at 10 µM; AID 488977; Q9GZV3; CHT-expressing cells, membrane potential dye, choline EC20; active compounds read high; LV-AA mutant CHT in HEK293 cells; actives 0.49% (n = 310,000);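 active means initial fluorescence not abnormally high and integrated response B-score, plate-corrected, over 3 SD above library mean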
Target sequence (Q9GZV3 whole entry, looked up): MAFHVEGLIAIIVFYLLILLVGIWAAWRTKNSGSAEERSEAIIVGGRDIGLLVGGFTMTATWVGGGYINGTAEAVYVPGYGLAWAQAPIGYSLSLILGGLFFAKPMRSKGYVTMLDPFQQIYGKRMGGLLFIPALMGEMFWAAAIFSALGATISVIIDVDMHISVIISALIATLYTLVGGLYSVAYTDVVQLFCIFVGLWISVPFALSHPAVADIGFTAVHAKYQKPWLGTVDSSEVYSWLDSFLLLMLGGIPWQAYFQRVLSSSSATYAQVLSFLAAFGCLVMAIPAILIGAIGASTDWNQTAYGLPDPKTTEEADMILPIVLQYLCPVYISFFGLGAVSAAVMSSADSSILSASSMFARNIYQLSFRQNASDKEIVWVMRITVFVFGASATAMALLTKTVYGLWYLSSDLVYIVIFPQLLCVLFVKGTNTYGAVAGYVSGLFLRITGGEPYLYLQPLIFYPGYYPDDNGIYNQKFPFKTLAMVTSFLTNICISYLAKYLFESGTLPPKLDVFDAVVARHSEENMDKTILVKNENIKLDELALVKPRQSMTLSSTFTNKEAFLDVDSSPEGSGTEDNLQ
CHT inh = inhibits the human high affinity choline transporter; Q9GZV3; CHT-expressing cells, membrane potential dye, choline response; active compounds read low; B-score at 10 µM; actives 0.86% (n = 310,000);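 active means B-score over 3 SD under the library average, and starting fluorescence ratio not unusually high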;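 further: choline stimulus applied at its EC90 after an EC20 pre-addition; B-score computed on integrated fluorescence ratio after choline addition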
CHT inh conf = human CHT inhibition, confirmatory screen; CHT-expressing cells, choline membrane potential dye; LV-to-AA substituted CHT, HEK293 cells; shares compounds with CHT inh; actives 70% (n = 2,400); CHT activity remaining % of control (active compounds read low), % at 10 µM; AID 493221;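 active means choline transporter activity left, mean of duplicates at 10 µM, below buffer-only control mean minus 3 SD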;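 further: depolarization triggered by choline at its EC90 following an EC20 pre-addition; 0% = hemicholinium-3 full block and 100% = buffer-only control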
HEK293 CHT ctr = activity in parental HEK293 cells lacking CHT; membrane potential ratio readout (active if shifted either direction beyond buffer ±3SD; no single direction) at 10 µM; membrane potential dye, choline response; active = decrease or increase beyond buffer ±3SD; actives 4% (n = 2,400); shares compounds with CHT inh;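 further: parental cells lack the transporter so any hit is non-specific; ratio is peak minus trough fluorescence over baseline after EC90 choline challenge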
An asterisk follows results filed as active; i = inactive; . = not tested or not shown. Only some compounds are listed: those with a hit (about 1.4% of all), similar ones and a draw of the others.

SMILES	TNAP act hiacc	TNAP inh hi DEA	TNAP inh no acc	ABCB6 inh MLPCN	CHT PAM	CHT inh	CHT inh conf	HEK293 CHT ctr
Nc1ccccc1C(=O)NC1CCCNC1=O (configuration not stated)	.	.	.	100	i	-16*	i	i
CC1=CC(=O)C(C(C)C)=C/C1=N/OS(=O)(=O)c1ccccc1	.	.	.	102	i	-9.6*	64%*	i
O=C(OCc1nc2ccsc2c(=O)[nH]1)c1cc(Br)c(Br)s1	.	.	.	101	i	-7.7*	64%*	i
Cc1csc(NC(=O)CSc2nc(C(C)C)nc3ccccc23)n1	.	.	.	93	i	-5.9*	60%*	i
COc1ccc(-n2c(SCC(=O)NCC3CCCO3)nc3ccccc32)cc1 (configuration not stated)	1	-4	-7	112	i	-5.5*	i	i
Cc1onc(-c2c(F)cccc2Cl)c1C(=O)N(C)C1CCCCC1	.	.	.	94	i	i	.	.
O=C(NCCN1CCOCC1)c1ccc2c(c1)N(Cc1ccccc1F)C(=O)c1ccccc1S2(=O)=O	.	.	.	107	i	i	.	.
CCCCOC(=O)Nc1ccc(S(=O)(=O)Nc2cc(C)nc(C)n2)cc1	1.1	-5	-3	98	i	i	.	.
N#Cc1ccc(-c2csc(NC3=NCCCCC3)n2)cc1	1.1	-7	-7	105	.	.	.	.
CCn1nc([N+](=O)[O-])c(C(C#N)c2nc3ccccc3n2C)c(Cl)c1=O (configuration not stated)	0.8	17	18	102	i	i	.	.
CCC(Sc1nc2ccncc2[nH]1)C(=O)Nc1cc(Cl)ccc1C (configuration not stated)	.	.	.	99	i	-5.9*	i	i
CCOCCCn1c(=NC(C)=O)c(C#N)cc2c(=O)n3ccccc3nc21	.	.	.	95	i	i	.	.
C/C(=N\NC(=O)c1cccc2ccccc12)c1ccccn1	.	.	.	101	.	.	.	.
COc1ccc(C(=O)OCC(=O)NC(C)CCc2ccccc2)c(OC)c1 (configuration not stated)	.	.	.	99	i	-5.7*	i	i
Cc1cc(CN(C)C(=O)c2cc(COc3ccc(F)cc3Cl)on2)n[nH]1	1	-3	-6	103	i	-6*	55%*	i
CCc1nn(C(C)C(=O)NCCc2ccccc2)c(=O)c2cc3occc3n12 (configuration not stated)	.	.	.	97	i	-5.7*	i	i
O=C1C[C@H]2[C@H](CO)[C@@H](OC(=O)c3ccc(-c4ccccc4)cc3)C[C@H]2O1	.	.	.	92	i	-5.8*	64%*	i
CC(C)OCCCNC(=O)NC(=O)c1ccc(Cl)cc1	1	0	-6	96	i	i	.	.
CN1CCN(CC(=O)Nc2nc(-c3c[nH]c4ccccc34)cs2)CC1	1	-2	-13	97	i	-5.4*	64%*	i
CC(CN1CCOCC1)OC(=O)c1cccc(Cl)c1 (configuration not stated)	.	.	.	99	i	i	.	.
CCN1CCN(c2cc(C)c3cc(NC(=S)N4CCOCC4)ccc3n2)CC1	1	-4	10	96	i	-5.8*	39%*	i
CC1CCCN(CCCNC(=O)c2ccc3c(c2)N(Cc2ccccc2F)C(=O)c2ccccc2S3(=O)=O)C1 (configuration not stated)	.	.	.	100	i	-7.1*	35%*	i
O=C(CCc1ccccc1)c1c(O)cc(O)cc1O	.	.	.	103	i	-7.9*	40%*	i
C=C1C(=O)C23CCC4C(C)(C(=O)OC)CCCC4(C)C2CCC1(O)C3 (configuration not stated)	.	.	.	96	.	.	.	.
Cc1cccc(-n2c(SCC(=O)NCC3CCCO3)nc3ccccc3c2=O)c1C (configuration not stated)	.	.	.	97	.	.	.	.
SMILES	TNAP act hiacc	TNAP inh hi DEA	TNAP inh no acc	ABCB6 inh MLPCN	CHT PAM	CHT inh	CHT inh conf	HEK293 CHT ctr
CC(C)(O)CC[C@H](OC(=O)c1ccccc1)[C@](C)(O)[C@H]1CC[C@@]2(O)C3=CC(=O)[C@@H]4C[C@@H](O)[C@H](O)C[C@]4(C)C3CC[C@]12C (some centres not stated)	.	.	.	86	i	i	.	.
CC(=O)NS(=O)(=O)c1ccc(NC(=S)NC(=O)Cc2ccccc2)cc1	1.1	-7	-13	97	i	-7.5*	i	i
CN(C)CCCNCC(=O)NN(c1ccccc1)c1ccccc1	.	.	.	.	i	i	.	.
O=C(Nc1ncc([N+](=O)[O-])s1)C1CC(=O)N(c2ccc(F)cc2)C1 (configuration not stated)	.	.	.	99	i	-6.7*	40%*	i
COc1cc2c(cc1OC)C(c1ccc([N+](=O)[O-])cc1)N(C(C)=O)CC2 (configuration not stated)	.	.	.	99	i	i	.	.
CCc1cccc(C)c1NC(=O)Nc1c(Br)cnn1C	.	.	.	97	i	i	.	.
CCCCn1c(SCC(=O)N2CCC(C)CC2)nc2ccsc2c1=O	1.1	-6	-13	82	i	i	60%*	i
COc1ccc(C(=O)NC(C)Cc2cnccn2)cc1OC1CCN(C(C)C)CC1 (configuration not stated)	.	.	.	96	i	-7*	28%*	i
c1ccc(N2CCN(c3nc(-c4cccs4)nc4ccccc34)CC2)cc1	1	2	-7	103	i	i	.	.
Cc1cc(N2C(=O)CC(Cc3ccc(Cl)cc3)C2=O)no1 (configuration not stated)	1.1	-8	-14	102	i	i	.	.
O=[N+]([O-])c1ccc(Oc2cccc(F)c2)c2ccncc12	1	4	-5	98	i	i	.	.
CN(CCC#N)C(=O)COC(=O)c1ccccc1C(=O)c1ccc(Cl)c([N+](=O)[O-])c1	1	2	-5	98	i	-4.9*	49%*	i
COc1ccc(Cl)cc1C(=O)NNC(=O)CN1C(=O)C2CC=CCC2C1=O (configuration not stated)	1.1	-5	-19	98	i	i	.	.
CCc1ccc(-c2cc(C(=O)N/N=C/c3c[nH]c4ccccc34)[nH]n2)cc1	0.9	6	22	90	i	i	.	.
O=c1c2ccccc2[nH]c(=S)n1CCN1CCCCC1	.	.	.	95	i	-12*	40%*	i
Cc1c(C)n(CCc2ccccc2)c2ncnc(NN)c12	.	.	.	97	i	-6.1*	61%*	i

Screens (PubChem)
